# Measured values of several laboratories.
# Compare with care: the assays were run in different laboratories.
SMILES,tested on,test,system,setting,measurement,result
COC(=O)[C@@H]1[C@@H](c2ccccc2)[C@]2(c3ccc(OC)cc3)Oc3cc(OC)cc(OC)c3[C@@]23N=C(C)N[C@@]13O,HepG2,"cell growth or viability, MTT",,48 h,CC50,0.0105 µM
N=c1c2c(-c3ccccc3)c(-c3ccccc3)n(Cc3ccccc3)c2ncn1[C@H]1CC[C@H](O)CC1,,,"male cynomolgus monkey, plasma","oral, 1 mg/kg, single dose",AUC(0-inf),27800 ng·h/mL
CCCCCCCCCCOc1cc2c(O)c(C(=O)OCC)cnc2cc1OCC,HepG2,cell growth or viability,,72 h,IC50,> 100 µM
O=C(c1ccc(-n2sc3ncccc3c2=O)cc1)N1CCOCC1,,metabolic stability,"human, liver microsomes",,half-life,> 120 min
CN1CCCCC1Cn1cc(C(=O)c2cc([N+](=O)[O-])ccc2I)c2ccccc21 (racemic),,,"mouse, plasma","intravenous, 25 mg/kg",MRT,54.7 min
Cc1cc(C)nc(Nc2ncc(C(=O)NCCc3c(C)[nH]c4ccccc34)cn2)c1,,metabolic stability,"male human, hepatocytes",1 µM,half-life,41 min
O=C1[O][Pt]2([NH][C@@H]3CCCC[C@H]3[NH]2)[O]C1=O (relative stereo),,,"cynomolgus monkey, plasma","intravenous, 2 mg/kg",AUC(0-t),9170 ng·h/mL
CCC1(c2ccccc2)C(=O)NC(=O)NC1=O,HepG2,"cell growth or viability, ATP luminescence",,,CC50,> 1000 µM
